From ChEMBL document CHEMBL4689842, “EUbOPEN Chemogenomics Library wave 1” (2021)

Test system: HEK-293T
Assay: Multiplex assay against HEK293T;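 on Population Tubulin-Different-Phenotype (%): share of the cells with healthy nuclei that show this phenotype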
Format: toxicity, cell-based
Settings: human
Method in brief: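 Live cells carried four stains from seeding: Hoechst33342, BioTracker Green Microtubule Cytoskeleton Dye, MitoTracker Red and Annexin V Alexa Fluor 680. They were imaged on a CQ1 microscope at 37°C and 5% CO2 after compound addition. Using CellPathfinder machine-learning gating, cells were split into Hoechst high-intensity objects or normal cells, normal cells into healthy, pyknosed or fragmented nuclei, and pyknosed cells into mitotic or apoptotic; tubulin, mitochondrial-mass and membrane-permeability phenotypes are per cents of healthy-nucleus cells.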

[1] = 12 h, 1 µM, compound concentration 1 uM, replicate 1
[2] = 12 h, 1 µM, compound concentration 1 uM, replicate 2
[3] = 12 h, 10 µM, compound concentration 10 uM, replicate 1
[4] = 12 h, 10 µM, compound concentration 10 uM, replicate 2
[5] = 24 h, 1 µM, compound concentration 1 uM, replicate 1
[6] = 24 h, 1 µM, compound concentration 1 uM, replicate 2
[7] = 24 h, 10 µM, compound concentration 10 uM, replicate 1
[8] = 24 h, 10 µM, compound concentration 10 uM, replicate 2
[9] = 48 h, 1 µM, compound concentration 1 uM, replicate 1
[10] = 48 h, 1 µM, compound concentration 1 uM, replicate 2
[11] = 48 h, 10 µM, compound concentration 10 uM, replicate 1
[12] = 48 h, 10 µM, compound concentration 10 uM, replicate 2

CC(C)[C@H](CO)Nc1nc(Nc2cccc(Cl)c2)c2ncn(C(C)C)c2n1 [PURVALANOLA]
Population Apoptotic (%) [1]: 48%
Population Fragmented Nuclei (%) [1]: 8%
Population Healthy Nuclei (%) [1]: 37%
Population Hoechst High Intensity Objects (%) [1]: 13%
Population Membrane Permeable-Phenotype (%) [1]: 5%
Population Mitochondria Different-Phenotype (%) [1]: 85%
Population Mitotic Cells (%) [1]: 51%
Population Normal (%) [1]: 86%
Population Pyknosed Nuclei (%) [1]: 54%
Population Tubulin-Different-Phenotype (%) [1]: 53%
Total Cell Count [1]: 256
Population Apoptotic (%) [2]: 19%
Population Fragmented Nuclei (%) [2]: 6%
Population Healthy Nuclei (%) [2]: 43%
Population Hoechst High Intensity Objects (%) [2]: 3%
Population Membrane Permeable-Phenotype (%) [2]: 7%
Population Mitochondria Different-Phenotype (%) [2]: 33%
Population Mitotic Cells (%) [2]: 80%
Population Normal (%) [2]: 96%
Population Pyknosed Nuclei (%) [2]: 50%
Population Tubulin-Different-Phenotype (%) [2]: 32%
Total Cell Count [2]: 201
Population Apoptotic (%) [3]: 73%
Population Fragmented Nuclei (%) [3]: 7%
Population Healthy Nuclei (%) [3]: 27%
Population Hoechst High Intensity Objects (%) [3]: 12%
Population Membrane Permeable-Phenotype (%) [3]: 2%
Population Mitochondria Different-Phenotype (%) [3]: 97%
Population Mitotic Cells (%) [3]: 26%
Population Normal (%) [3]: 87%
Population Pyknosed Nuclei (%) [3]: 64%
Population Tubulin-Different-Phenotype (%) [3]: 98%
Total Cell Count [3]: 324
Population Apoptotic (%) [4]: 53%
Population Fragmented Nuclei (%) [4]: 6%
Population Healthy Nuclei (%) [4]: 18%
Population Hoechst High Intensity Objects (%) [4]: 7%
Population Membrane Permeable-Phenotype (%) [4]: 5%
Population Mitochondria Different-Phenotype (%) [4]: 82%
Population Mitotic Cells (%) [4]: 46%
Population Normal (%) [4]: 92%
Population Pyknosed Nuclei (%) [4]: 75%
Population Tubulin-Different-Phenotype (%) [4]: 97%
Total Cell Count [4]: 198
Population Apoptotic (%) [5]: 42%
Population Fragmented Nuclei (%) [5]: 14%
Population Healthy Nuclei (%) [5]: 36%
Population Hoechst High Intensity Objects (%) [5]: 11%
Population Membrane Permeable-Phenotype (%) [5]: 4%
Population Mitochondria Different-Phenotype (%) [5]: 75%
Population Mitotic Cells (%) [5]: 57%
Population Normal (%) [5]: 88%
Population Pyknosed Nuclei (%) [5]: 49%
Population Tubulin-Different-Phenotype (%) [5]: 53%
Total Cell Count [5]: 295
Population Apoptotic (%) [6]: 14%
Population Fragmented Nuclei (%) [6]: 4%
Population Healthy Nuclei (%) [6]: 63%
Population Hoechst High Intensity Objects (%) [6]: 3%
Population Membrane Permeable-Phenotype (%) [6]: 3%
Population Mitochondria Different-Phenotype (%) [6]: 26%
Population Mitotic Cells (%) [6]: 85%
Population Normal (%) [6]: 96%
Population Pyknosed Nuclei (%) [6]: 31%
Population Tubulin-Different-Phenotype (%) [6]: 36%
Total Cell Count [6]: 244
Population Apoptotic (%) [7]: 75%
Population Fragmented Nuclei (%) [7]: 6%
Population Healthy Nuclei (%) [7]: 31%
Population Hoechst High Intensity Objects (%) [7]: 12%
Population Membrane Permeable-Phenotype (%) [7]: 2%
Population Mitochondria Different-Phenotype (%) [7]: 98%
Population Mitotic Cells (%) [7]: 24%
Population Normal (%) [7]: 87%
Population Pyknosed Nuclei (%) [7]: 61%
Population Tubulin-Different-Phenotype (%) [7]: 96%
Total Cell Count [7]: 375
Population Apoptotic (%) [8]: 69%
Population Fragmented Nuclei (%) [8]: 4%
Population Healthy Nuclei (%) [8]: 19%
Population Hoechst High Intensity Objects (%) [8]: 9%
Population Membrane Permeable-Phenotype (%) [8]: 5%
Population Mitochondria Different-Phenotype (%) [8]: 94%
Population Mitotic Cells (%) [8]: 30%
Population Normal (%) [8]: 90%
Population Pyknosed Nuclei (%) [8]: 75%
Population Tubulin-Different-Phenotype (%) [8]: 97%
Total Cell Count [8]: 200
Population Apoptotic (%) [9]: 49%
Population Fragmented Nuclei (%) [9]: 18%
Population Healthy Nuclei (%) [9]: 42%
Population Hoechst High Intensity Objects (%) [9]: 13%
Population Membrane Permeable-Phenotype (%) [9]: 3%
Population Mitochondria Different-Phenotype (%) [9]: 46%
Population Mitotic Cells (%) [9]: 50%
Population Normal (%) [9]: 86%
Population Pyknosed Nuclei (%) [9]: 40%
Population Tubulin-Different-Phenotype (%) [9]: 38%
Total Cell Count [9]: 347
Population Apoptotic (%) [10]: 13%
Population Fragmented Nuclei (%) [10]: 7%
Population Healthy Nuclei (%) [10]: 77%
Population Hoechst High Intensity Objects (%) [10]: 4%
Population Mitochondria Different-Phenotype (%) [10]: 12%
Population Mitotic Cells (%) [10]: 86%
Population Normal (%) [10]: 95%
Population Pyknosed Nuclei (%) [10]: 15%
Population Tubulin-Different-Phenotype (%) [10]: 26%
Total Cell Count [10]: 414
Population Apoptotic (%) [11]: 85%
Population Fragmented Nuclei (%) [11]: 8%
Population Healthy Nuclei (%) [11]: 50%
Population Hoechst High Intensity Objects (%) [11]: 12%
Population Mitochondria Different-Phenotype (%) [11]: 99%
Population Mitotic Cells (%) [11]: 14%
Population Normal (%) [11]: 87%
Population Pyknosed Nuclei (%) [11]: 41%
Population Tubulin-Different-Phenotype (%) [11]: 99%
Total Cell Count [11]: 366
Population Apoptotic (%) [12]: 89%
Population Fragmented Nuclei (%) [12]: 6%
Population Healthy Nuclei (%) [12]: 38%
Population Hoechst High Intensity Objects (%) [12]: 5%
Population Membrane Permeable-Phenotype (%) [12]: 2%
Population Mitochondria Different-Phenotype (%) [12]: 94%
Population Mitotic Cells (%) [12]: 10%
Population Normal (%) [12]: 94%
Population Pyknosed Nuclei (%) [12]: 55%
Population Tubulin-Different-Phenotype (%) [12]: 94%
Total Cell Count [12]: 190
